Results: article PMC3733550 (Biochemical pharmacology, 2011)
Like-named read-outs stand apart in the source and are kept apart here. Marks after values point to notes of the source that are not given here. Each block holds one molecule with its values, some of them ahead of it.

Key:
[1] = tested on: ABCG2-expressing MDA-MD-231/R cells; experiment: Re-sensitization of MDA-MB-231/R cells to mitoxantrone; format: cell-based, human
ABCG2 [2] = biological target: T1, ABCG2 (Homo sapiens, UniProt Q9UNQ0); conditions: read-out: EC50 PhA; increasing PhA content in ABCG2 over-expressing MDA-MB-231/R cells; cited from earlier work
T1 sequence (Q9UNQ0 1-655): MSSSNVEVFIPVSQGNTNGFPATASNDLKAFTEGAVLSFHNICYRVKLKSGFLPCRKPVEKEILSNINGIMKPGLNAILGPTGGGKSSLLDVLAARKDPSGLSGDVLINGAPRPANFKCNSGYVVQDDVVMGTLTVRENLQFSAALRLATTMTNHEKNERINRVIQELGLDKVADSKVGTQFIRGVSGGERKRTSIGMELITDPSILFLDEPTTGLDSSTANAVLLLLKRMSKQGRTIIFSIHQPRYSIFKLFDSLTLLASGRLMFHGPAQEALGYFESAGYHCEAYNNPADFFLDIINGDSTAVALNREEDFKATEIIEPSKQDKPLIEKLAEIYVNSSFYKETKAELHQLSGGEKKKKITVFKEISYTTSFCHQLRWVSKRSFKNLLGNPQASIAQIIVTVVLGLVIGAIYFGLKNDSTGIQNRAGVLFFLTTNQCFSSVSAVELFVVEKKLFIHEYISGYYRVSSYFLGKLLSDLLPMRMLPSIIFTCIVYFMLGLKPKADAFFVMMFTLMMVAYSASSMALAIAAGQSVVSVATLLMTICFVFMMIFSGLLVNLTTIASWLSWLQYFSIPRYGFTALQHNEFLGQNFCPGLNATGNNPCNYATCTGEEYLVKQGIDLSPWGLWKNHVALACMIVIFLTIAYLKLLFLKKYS

[3] = tested on: ABCG2 expression in MDA-MB-231/R cells; experiment: Western blot analysis of ABCG2 protein levels in MDA-MB-231/R cells; format: cell-based, human; conditions: 72 h; A-2 0.5 μM or 1 μM; MX 0.1 μM
MDA-MB-231/V cells = experiment: Growth inhibition by mitoxantrone in parental MDA-MB-231/V cells; format: cell-based; conditions: Homo sapiens, MDA-MB-231, 72 h, read-out: IC50 value of MX in MDA-MB-231/V cells
MDA-MB-231/V = experiment: Cell cytotoxicity by MTT assay on MDA-MB-231/V cells; format: cell-based, human; conditions: % of control cells (1% DMSO)
Method in brief: (§1)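 Cells grown in RPMI 1640 with 10% FBS and 1.0 mg/ml geneticin at 37°C, 5% CO2, and used within 10 passages. 10^4 cells/well were seeded for 24 h, then exposed for 72 h to test compound (5 or 10 μM; 1% v/v DMSO final). After a PBS wash, MTT was added (3 h, 37°C), formazan dissolved in DMSO, and A590 read. Viability is % of 1% DMSO controls, mean (SD) of three independent determinations.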

MDA-MB-231/R = experiment: Cell cytotoxicity by MTT assay on MDA-MB-231/R cells; format: cell-based, human; conditions: % of control cells (1% DMSO)
Method in brief: as §1

ABCG2 [4] = biological target: T1, ABCG2; experiment: Photoaffinity labeling of ABCG2 with [125I]-IAAP in MCF-7 FLV1000 membranes; format: binding; conditions: test compound 5 μM
ABCG2 [5] = biological target: T1, ABCG2; experiment: ABCG2 ATPase assay; format: biochemical

SMILES: COc1ccc2c3c([nH]c2c1)[C@H](C=C(C)C)N1C(=O)[C@@H]2CCCN2C(=O)[C@@H]1C3 [FTC, fumitremorgin C]
- Resistance index ([1]; MX + test compound 0.05 μM, IC50 of MX R cells + test compound / IC50 of MX V cells): 7.4
- EC50 (ABCG2 [2]): 1300 nM

SMILES: O=C1c2c(O)ccc(O)c2C(=O)c2c(NCCNCCO)ccc(NCCNCCO)c21 [Mitoxantrone]
- IC50 ([1]; Homo sapiens, MDA-MB-231, 72 h, read-out: IC50 of mitoxantrone): 920 nM
- Effect on ABCG2 protein levels in R cells [3]: no effect
- IC50 (MDA-MB-231/V cells): 70 nM

- Effect on photolabelling of ABCG2 by [125I]-IAAP (in words) (ABCG2 [4]): minimal changes
- ATPase activity (fold stimulation) (ABCG2 [5]): 2.8 fold
- EC50 (ABCG2 [5]): 190 nM
SMILES: O=C1/C(=C/c2ccccc2)Oc2ccccc21 [UA-1]
- % Viability MDA-MB-231/V 5 μM (MDA-MB-231/V; 5 μM): 98 (9) ^d %
- % Viability MDA-MB-231/V 10 μM (MDA-MB-231/V; 10 μM): 103 (7) ^c %
- % Viability MDA-MB-231/R 5 μM (MDA-MB-231/R; 5 μM): 68 (10) ^d %
- % Viability MDA-MB-231/R 10 μM (MDA-MB-231/R; 10 μM): 60 (8) ^c %
